GSH bead fluor = compound fluorescence on glutathione beads, profiling panel, artefact control, biophysical, 488/530 nm, flow cytometry | GSH beads flow cytometry, compound fluorescence 488/530 nm; active compounds read high | AID 1776, 2009 | 190,000 tested, 0.25% active | fluorescence (KMESF) at 10 µM; in the data active = fluorescence above about 89;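 also: glutathione beads carrying GST-tagged Bcl family fusion proteins plus one bare bead set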
Avidin fluor = green autofluorescence of compounds with avidin beads – biophysical, 488/530 nm, flow cytometry, artefact control, profiling panel; compound fluorescence 488/530 nm; active compounds read high; fluorescence (KMESF) at 10 µM; 220,000 tested, 0.38% active; AID 1775, 2009; in the data active = fluorescence above about 47
ABCG2 inh = ABCG2 efflux pump inhibitors, primary screen, multiplex with ABCB1, IgMXP3 cells, flow cytometry; AID 1325, 2008; Broad substrate specificity ATP-binding cassette transporter ABCG2 (Homo sapiens), Q9UNQ0; JC-1 efflux; 190,000 tested, 0.1% active; inhibition, % at 6.6 µM;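 active = inhibition above 80%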
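Test system: IgMXP3 cells (ABCG2) mixed with DDAO far-red-labelled CCRF-Adr cells (ABCB1). Reagent: JC-1 transporter substrate. Compound dosing: single test compound dose, 6.6 µM final. Times: 10 min compound exposure, 25 °C. Detection: flow cytometry of retained JC-1 fluorescence. Read-out basis: efflux inhibition in percent versus controls. Controls: nicardipine and DMSO wells.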
ABCB1 block = ABCB1 efflux pump inhibitors, primary screen, cell-based, multiplex, flow cytometry, ABCG2 counter-screen; 190,000 tested, 0.067% active; CCRF-Adr cells, JC-1 efflux; AID 1326, 2008; inhibition, % at 6.6 µM; in the data active = inhibition above about 40%;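 also: higher value means more JC-1 retained so stronger ABCB1 efflux block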
Lmaj promast = Leishmania major promastigote growth inhibition, primary screen; Leishmania major promastigotes, resazurin fluorescence viability; inhibition, % at 10 µM; 200,000 tested, 9% active; AID 1063, 2008;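 also: promastigotes grown with compound for 44 hours at 28 °C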
PKD1 kinase inh = inhibitors of human PKD1 kinase, biochemical, fluorescence polarization. inhibition, % (no concentration beside the values). PKD1 kinase fluorescence polarization assay. 200,000 tested, 0.056% active
Of the large screens only hits and unclear results are named; the others gave an inactive call. Shown is part of a subset that was picked to be rich in hits. Rule as the data show it, unless noted: active = inhibition above about 50%; inactive = the rest.

Fc1ccc(CNc2nc3ccccc3n3cnnc23)cc1	none
CC1CCC(C(C)C)C(OC(=O)CSc2nnc(N)s2)C1 (configuration not stated)	Lmaj promast 64
Cn1c(Cn2c(=O)sc3ccccc32)nnc1SCC(=O)NCc1ccco1	none
O=C(COC(=O)c1ccc(S(=O)(=O)NCc2ccco2)cc1)c1ccccc1	none
Cc1ccsc1/C=C1/NC(=O)N(Cc2ccc(F)cc2)C1=O	none
O=C(O)c1c(C(=O)N2N=C3/C(=C/c4ccccc4)CCCC3C2c2ccccc2)cccc1[N+](=O)[O-] (configuration not stated)	none
CCC(C)N(C)Cc1cccc(C2(O)CCN(S(=O)(=O)c3ccc(F)cc3)CC2)c1 (configuration not stated)	Lmaj promast 99.9
COc1ccccc1NC(=O)N1CCCC1	none
Cc1nc2c(C)cccc2c2c1CCN2c1ccccc1F	none (no result: GSH bead fluor, ABCG2 inh, ABCB1 block, Lmaj promast, PKD1 kinase inh)
OCCN(CCO)CC(O)COc1ccc(C23CC4CC(CC(C4)C2)C3)cc1 (configuration not stated)	Lmaj promast 100
COc1ccc(CCNC(=O)C2CCCN(C(=O)N(C)C)C2)c(OC)c1 (configuration not stated)	none
O=C(COC(=O)c1ccc([N+](=O)[O-])o1)c1ccccc1	none
O=C(/C=C/c1cccc(O)c1)c1cccnc1	Lmaj promast 98.6
O=C(c1cc([N+](=O)[O-])cc([N+](=O)[O-])c1)N1CCCc2ccccc21	Lmaj promast 78.5
O=C(CCn1c(=O)sc2ccccc21)NCc1ccco1	GSH bead fluor 120
O=C(NC1CCCCC1)N(Cc1ccccc1)Cc1ccco1	Lmaj promast 55
O=S(=O)(/N=C(/Nc1ccc(F)cc1F)c1ccccc1)c1ccc(Br)cc1	none
COc1ccc(N(CCCN2C(=O)c3cccc4cccc(c34)C2=O)C(=O)c2cccnc2)cc1	Lmaj promast 51
O=C(OCc1ccccc1)N1CCCC1/C=C/CN1CCOCC1 (configuration not stated)	Lmaj promast 82
C=CCc1cc(C=O)cc(OCC)c1OCc1ccc(Cl)cc1	Lmaj promast 86
CC(=O)Nc1ccc(NC(=O)CN(c2ccc(F)cc2)S(=O)(=O)c2ccc3c(c2)OCCO3)cc1	none
COc1ccccc1-c1cc2nc(C)c(CCC(=O)NC(C)CCc3ccco3)c(C)n2n1 (configuration not stated)	Lmaj promast 97.9
CCOc1ccc(C(=O)NC(=S)Nc2ccc(N3CCC(C)CC3)cc2)cc1[N+](=O)[O-]	Lmaj promast 87.1 (no result: Avidin fluor)
Cc1ccccc1Cn1ccc(=NCc2ccccc2)cc1	Lmaj promast 100.4
CC(C)CC(NC(=O)c1ccc(Cl)cc1)C(=O)OCC(=O)c1ccc2c(c1)NC(=O)CO2 (configuration not stated)	GSH bead fluor 239, Lmaj promast 64
Cc1ccc(N=C2S/C(=C\c3cn(CC(=O)O)c4ccccc34)C(=O)N2C)cc1	none
CC(Nc1n[nH]c(=S)[nH]c1=O)C(=O)OCc1ccccc1 (configuration not stated)	GSH bead fluor 238
COc1cc2[nH]c(=O)n3nc(-c4ccccc4)nc3c2cc1OC	Lmaj promast 50.4
COc1ccc(NC(=O)Cn2nnc(-c3ccc(CN4CCOCC4)cc3)n2)c(OC)c1	Lmaj promast 83
CC(C)CCNC(=O)NC(=O)COC(=O)CNC(=O)C1CCCCC1	none
Cn1c(=O)c2c(nc(N3CCc4ccccc4C3)n2C)n(C)c1=O	none
COc1ccc(N2C(=O)C3C4C=CC(C4)C3C2=O)c(OC)c1 (configuration not stated)	none
N#CC(c1ccc(=O)[nH]n1)c1ccc(Cl)cc1Cl (configuration not stated)	none
O=C(N/N=C/c1cc2ccccc2nc1Cl)[C@H]1C[C@@H]1c1ccccc1	none
COc1cccc(N(C(=O)CCl)C(C(=O)NCCc2ccccc2)c2cccs2)c1 (configuration not stated)	Lmaj promast 100.2
Cc1ccc(S(=O)(=O)N(c2cccc(C(F)(F)F)c2)C2C=CS(=O)(=O)C2)cc1 (configuration not stated)	none
CCOC(=O)N1CCC(N2CCCC(C(=O)c3ccccc3OC)C2)CC1 (configuration not stated)	Lmaj promast 80.4
Cc1cccc(NC(=O)CC2C(=O)NCCN2C(=S)Nc2ccccc2)c1 (configuration not stated)	none
COc1ccc(NC(=S)Nc2ccc3snnc3c2)cc1	Lmaj promast 54
